Measurements taken from ChEMBL document CHEMBL5046302, “Identification and Evaluation of Brominated Carbazoles as a Novel Antibiotic Adjuvant Scaffold in MRSA” (2022).
Active and inactive are the calls of the source. The rule behind the calls is not given here.

Legend:
Format in all cases: functional
[1] = tested on: Staphylococcus aureus; assay: Antibacterial activity against methicillin-resistant Staphylococcus aureus ATCC 43300 assessed as inhibition of bacterial growth after 18 hrs by CLSI protocol based broth microdilution assay
In short: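 Broth microdilution MIC of carbazole alone vs MRSA ATCC 43300, tested up to 200 μM.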

[2] = tested on: Staphylococcus aureus; assay: Potentiation of oxacillin induced antibacterial activity against methicillin-resistant Staphylococcus aureus ATCC 43300 assessed as fold change in oxacillin MIC at 10 uM after 18 hrs by CLSI protocol based broth microdilution assay
[3] = tested on: Staphylococcus aureus; assay: Potentiation of oxacillin induced antibacterial activity against methicillin-resistant Staphylococcus aureus ATCC 43300 assessed as oxacillin MIC at 10 uM after 18 hrs by CLSI protocol based broth microdilution assay
[4] = tested on: Staphylococcus aureus; assay: Potentiation of oxacillin induced antibacterial activity against methicillin-resistant Staphylococcus aureus COL assessed as oxacillin MIC at 10 uM after 18 hrs by CLSI protocol based broth microdilution assay
[5] = tested on: Staphylococcus aureus; assay: Potentiation of oxacillin induced antibacterial activity against methicillin-resistant Staphylococcus aureus USA300 assessed as fold change in oxacillin MIC at 10 uM after 18 hrs by CLSI protocol based broth microdilution assay
[6] = tested on: Staphylococcus aureus; assay: Potentiation of oxacillin induced antibacterial activity against methicillin-resistant Staphylococcus aureus COL assessed as fold change in oxacillin MIC at 10 uM after 18 hrs by CLSI protocol based broth microdilution assay
[7] = tested on: Staphylococcus aureus; assay: Potentiation of oxacillin induced antibacterial activity against methicillin-resistant Staphylococcus aureus USA300 assessed as oxacillin MIC at 10 uM after 18 hrs by CLSI protocol based broth microdilution assay
[8] = tested on: Staphylococcus aureus; assay: Potentiation of oxacillin induced antibacterial activity against methicillin-resistant Staphylococcus aureus USA100 assessed as fold change in oxacillin MIC at 10 uM after 18 hrs by CLSI protocol based broth microdilution assay
[9] = tested on: Staphylococcus aureus; assay: Potentiation of oxacillin induced antibacterial activity against methicillin-resistant Staphylococcus aureus USA100 assessed as oxacillin MIC at 10 uM after 18 hrs by CLSI protocol based broth microdilution assay
[10] = tested on: Staphylococcus aureus; assay: Antibacterial activity against methicillin-resistant Staphylococcus aureus USA100 assessed as inhibition of bacterial growth after 18 hrs in presence of oxacillin by CLSI protocol based broth microdilution assay
[11] = tested on: Staphylococcus aureus; assay: Antibacterial activity against methicillin-resistant Staphylococcus aureus USA300 assessed as inhibition of bacterial growth after 18 hrs in presence of oxacillin by CLSI protocol based broth microdilution assay
[12] = tested on: Staphylococcus aureus; assay: Antibacterial activity against methicillin-resistant Staphylococcus aureus COL assessed as inhibition of bacterial growth after 18 hrs in presence of oxacillin by CLSI protocol based broth microdilution assay
[13] = tested on: Staphylococcus aureus; assay: Potentiation of oxacillin induced antibacterial activity against methicillin-resistant Staphylococcus aureus ATCC 43300 assessed as oxacillin MIC at 50 uM after 18 hrs by CLSI protocol based broth microdilution assay
[14] = tested on: Staphylococcus aureus; assay: Potentiation of oxacillin induced antibacterial activity against methicillin-resistant Staphylococcus aureus ATCC 43300 assessed as fold change in oxacillin MIC at 50 uM after 18 hrs by CLSI protocol based broth microdilution assay
[15] = tested on: Staphylococcus aureus; assay: Potentiation of oxacillin induced antibacterial activity against methicillin-resistant Staphylococcus aureus USA 100 assessed as fold change in oxacillin MIC at 50 uM after 18 hrs by CLSI protocol based broth microdilution assay
[16] = tested on: Staphylococcus aureus; assay: Potentiation of oxacillin induced antibacterial activity against methicillin-resistant Staphylococcus aureus COL assessed as fold change in oxacillin MIC at 50 uM after 18 hrs by CLSI protocol based broth microdilution assay
[17] = tested on: Staphylococcus aureus; assay: Potentiation of oxacillin induced antibacterial activity against methicillin-resistant Staphylococcus aureus COL assessed as oxacillin MIC at 50 uM after 18 hrs by CLSI protocol based broth microdilution assay
[18] = tested on: Staphylococcus aureus; assay: Potentiation of oxacillin induced antibacterial activity against methicillin-resistant Staphylococcus aureus USA300 assessed as fold change in oxacillin MIC at 50 uM after 18 hrs by CLSI protocol based broth microdilution assay
[19] = tested on: Staphylococcus aureus; assay: Potentiation of oxacillin induced antibacterial activity against methicillin-resistant Staphylococcus aureus USA100 assessed as oxacillin MIC at 50 uM after 18 hrs by CLSI protocol based broth microdilution assay
[20] = tested on: Staphylococcus aureus; assay: Potentiation of oxacillin induced antibacterial activity against methicillin-resistant Staphylococcus aureus USA300 assessed as oxacillin MIC at 50 uM after 18 hrs by CLSI protocol based broth microdilution assay
[21] = tested on: Staphylococcus aureus; assay: Antibacterial activity against methicillin-resistant Staphylococcus aureus USA300 harboring stk1 deletion mutant assessed as inhibition of bacterial growth after 18 hrs in presence of oxacillin by CLSI protocol based broth microdilution assay
In short: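 USA300 Δstk1 mutant. Oxacillin MIC (µg mL⁻¹) was read with each carbazole held at a fixed 25 or 50 µM, and compared with oxacillin alone in the same strain. Fold change in MIC was taken as alone over cotreated. The parent USA300 and the stk1-complemented (Δ/+stk1) strains were run alongside.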

[22] = tested on: Staphylococcus aureus; assay: Antibacterial activity against methicillin-resistant Staphylococcus aureus USA300 harboring stk1 deletion mutant co-transfected with a plasmid bearing stk1 assessed as inhibition of bacterial growth after 18 hrs in presence of oxacillin by CLSI protocol based broth microdilution assay
In short: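 USA300 Δstk1 strain carrying induced stk1 (Δ/+stk1). […] Fold change in MIC taken relative to oxacillin alone.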

[23] = tested on: Staphylococcus aureus; assay: Upregulation of blaZ gene expression in methicillin-resistant Staphylococcus aureus ATCC 43300 by RT-PCR method
[24] = tested on: Staphylococcus aureus; assay: Upregulation of blaZ gene expression in methicillin-resistant Staphylococcus aureus USA100 by RT-PCR method
[25] = tested on: Staphylococcus aureus; assay: Upregulation of mecA gene expression in methicillin-resistant Staphylococcus aureus ATCC 43300 by RT-PCR method
[26] = tested on: Staphylococcus aureus; assay: Upregulation of mecA gene expression in methicillin-resistant Staphylococcus aureus USA100 by RT-PCR method
[27] = tested on: Staphylococcus aureus; assay: Upregulation of mecA gene expression in methicillin-resistant Staphylococcus aureus USA300 by RT-PCR method
[28] = tested on: Staphylococcus aureus; assay: Upregulation of mecA gene expression in methicillin-resistant Staphylococcus aureus COL by RT-PCR method
[29] = tested on: Staphylococcus aureus; assay: Potentiation of oxacillin induced antibacterial activity against methicillin-resistant Staphylococcus aureus ATCC 43300 assessed as oxacillin MIC at 25 uM after 18 hrs by CLSI protocol based broth microdilution assay

SMILES | MIC [1] | MIC [13] | fold change (FC) [14] | fold change (FC) [15] | fold change (FC) [16] | MIC [17] | fold change (FC) [18] | MIC [19] | MIC [20] | also measured
Clc1ccc2[nH]c3ccc(Cl)cc3c2c1 | 50 µM |  |  |  |  |  |  |  |  | fold change (FC) [2]: 1; MIC [3]: 16 µg/mL; MIC [4]: 128 µg/mL; fold change (FC) [5]: 2; fold change (FC) [6]: 4; MIC [7]: 16 µg/mL; fold change (FC) [8]: 1; MIC [9]: 256 µg/mL
CC1(C)S[C@@H]2[C@H](NC(=O)[C@H](N)c3ccccc3)C(=O)N2[C@H]1C(=O)O [AMPICILLIN] | 32 µg/mL |  |  |  |  |  |  |  |  | MIC [10]: 32 µg/mL; MIC [11]: 8 µg/mL; MIC [12]: 32 µg/mL
CC(C)(O/N=C(\C(=O)N[C@@H]1C(=O)N2C(C(=O)[O-])=C(C[n+]3ccccc3)CS[C@H]12)c1csc(N)n1)C(=O)O [CEFTAZIDIME] | 128 µg/mL |  |  |  |  |  |  |  |  | MIC [10]: 1020 µg/mL; MIC [11]: 512 µg/mL; MIC [12]: 1020 µg/mL
Ic1ccc2[nH]c3ccccc3c2c1 | > 200 µM | 16 µg/mL | 2 | 2 | 1 | 512 µg/mL | 2 | 128 µg/mL | 16 µg/mL | 
COc1ccc2[nH]c3ccc(OC)cc3c2c1 | > 200 µM | 64 µg/mL | 0.5 | 1 | 1 | 512 µg/mL | >1 | 256 µg/mL | 64 µg/mL | 
Brc1ccc2c(c1)[nH]c1cc(Br)ccc12 | > 200 µM | 8 µg/mL | 4 | 4 | 2 | 256 µg/mL | 4 | 64 µg/mL | 8 µg/mL | 
Fc1ccc2[nH]c3ccccc3c2c1 | > 200 µM | 16 µg/mL | 2 | 2 | 1 | 512 µg/mL | 1 | 128 µg/mL | 32 µg/mL | 
Brc1ccc2[nH]c3ccccc3c2c1 | > 200 µM | 32 µg/mL | 1 | 2 | 1 | 512 µg/mL | 1 | 128 µg/mL | 32 µg/mL | 
Clc1ccc2c(c1)[nH]c1ccccc12 | > 200 µM | 16 µg/mL | 2 | 2 | 2 | 512 µg/mL | 1 | 128 µg/mL | 16 µg/mL | 
CO[C@@]1(NC(=O)Cc2cccs2)C(=O)N2C(C(=O)O)=C(COC(N)=O)CS[C@@H]21 [CEFOXITIN] | 64 µg/mL |  |  |  |  |  |  |  |  | MIC [10]: 256 µg/mL; MIC [11]: 32 µg/mL; MIC [12]: 256 µg/mL
Cc1onc(-c2ccccc2)c1C(=O)N[C@@H]1C(=O)N2[C@@H]1SC(C)(C)[C@@H]2C(=O)O [OXACILLIN] | 32 µg/mL |  |  |  |  |  |  |  |  | MIC [10]: 256 µg/mL; MIC [11]: 32 µg/mL; MIC [12]: 512 µg/mL; MIC [21]: 0.25 µg/mL; MIC [22]: 4 µg/mL; Activity [23]: Active; Activity [24]: Active; Activity [25]: Active; Activity [26]: Active; Activity [27]: Active; Activity [28]: Active
Oc1cccc2[nH]c3ccccc3c12 | > 200 µM | 32 µg/mL | 1 | 1 | 1 | 512 µg/mL | 1 | 256 µg/mL | 32 µg/mL | 
Brc1ccc2c(c1)[nH]c1ccccc12 | > 200 µM | 16 µg/mL | 2 | 2 | 1 | 512 µg/mL | 1 | 128 µg/mL | 32 µg/mL | 
COc1cccc(OC)c1C(=O)N[C@@H]1C(=O)N2[C@@H]1SC(C)(C)[C@@H]2C(=O)O [METHICILLIN] | 4 µg/mL |  |  |  |  |  |  |  |  | MIC [10]: 512 µg/mL; MIC [11]: 32 µg/mL; MIC [12]: 1020 µg/mL
CC(C(=O)O)c1ccc2c(c1)[nH]c1ccc(Cl)cc12 (stereo not given) [CARPROFEN] | 100 µM |  |  | 1 | 1 | 512 µg/mL | 1 | 256 µg/mL | 16 µg/mL | MIC [29]: 32 µg/mL
Nc1ccc2[nH]c3ccc(N)cc3c2c1 | > 200 µM | 32 µg/mL | 1 | 1 | 1 | 512 µg/mL | 1 | 256 µg/mL | 16 µg/mL | 
c1ccc2c(c1)[nH]c1ccccc12 [CARBAZOLE] | > 200 µM | 32 µg/mL | 1 | 1 | 1 | 512 µg/mL | 1 | 256 µg/mL | 32 µg/mL | 
